According to ChEMBL document CHEMBL5661979, “Pharmacological inhibition of BMK1 suppresses tumor growth through promyelocytic leukemia protein” (Cancer Cell, 2010):
Activity calls are given as the source filed them. The rule behind the calls is not given here.

Legend:
[1] = target: Rho-associated protein kinase (Homo sapiens, UniProt O75116+Q13464); test: Inhibition of ROCK1/2 in human HeLa cells lysate at 2 uM pre incubated for 15 mins followed by ATP acyl phosphate probe addition and measured after 10 mins by LC-MS/MS analysis relative to control; assay type: subcellular; details: time 25.0 min
[2] = target: T1, Dual specificity mitogen-activated protein kinase kinase 7 (Homo sapiens) (UniProt O14733); test: Inhibition of MAP2K7 in human HeLa cells lysate at 50 uM pre incubated for 15 mins followed by ADP acyl phosphate probe addition and measured after 10 mins by LC-MS/MS analysis relative to control; assay type: subcellular; details: time 25.0 min
T1 sequence (whole entry): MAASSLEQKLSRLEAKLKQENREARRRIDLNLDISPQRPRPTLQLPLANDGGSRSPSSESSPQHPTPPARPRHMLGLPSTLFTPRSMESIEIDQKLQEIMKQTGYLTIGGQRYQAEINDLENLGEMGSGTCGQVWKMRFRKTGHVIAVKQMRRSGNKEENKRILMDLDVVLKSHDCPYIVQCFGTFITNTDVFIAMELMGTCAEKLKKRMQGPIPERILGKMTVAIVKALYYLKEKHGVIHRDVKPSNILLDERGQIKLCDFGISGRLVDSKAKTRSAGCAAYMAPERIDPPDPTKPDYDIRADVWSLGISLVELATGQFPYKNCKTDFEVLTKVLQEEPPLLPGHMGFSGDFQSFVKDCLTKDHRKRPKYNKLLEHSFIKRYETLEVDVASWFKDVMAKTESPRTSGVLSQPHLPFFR

[3] = target: T2, Serine/threonine-protein kinase Nek9 (Homo sapiens) (UniProt Q8TD19); test: Inhibition of NEK9 in human HeLa cells lysate at 50 uM pre incubated for 15 mins followed by ATP acyl phosphate probe addition and measured after 10 mins by LC-MS/MS analysis relative to control; assay type: subcellular; details: time 25.0 min
T2 sequence (whole entry): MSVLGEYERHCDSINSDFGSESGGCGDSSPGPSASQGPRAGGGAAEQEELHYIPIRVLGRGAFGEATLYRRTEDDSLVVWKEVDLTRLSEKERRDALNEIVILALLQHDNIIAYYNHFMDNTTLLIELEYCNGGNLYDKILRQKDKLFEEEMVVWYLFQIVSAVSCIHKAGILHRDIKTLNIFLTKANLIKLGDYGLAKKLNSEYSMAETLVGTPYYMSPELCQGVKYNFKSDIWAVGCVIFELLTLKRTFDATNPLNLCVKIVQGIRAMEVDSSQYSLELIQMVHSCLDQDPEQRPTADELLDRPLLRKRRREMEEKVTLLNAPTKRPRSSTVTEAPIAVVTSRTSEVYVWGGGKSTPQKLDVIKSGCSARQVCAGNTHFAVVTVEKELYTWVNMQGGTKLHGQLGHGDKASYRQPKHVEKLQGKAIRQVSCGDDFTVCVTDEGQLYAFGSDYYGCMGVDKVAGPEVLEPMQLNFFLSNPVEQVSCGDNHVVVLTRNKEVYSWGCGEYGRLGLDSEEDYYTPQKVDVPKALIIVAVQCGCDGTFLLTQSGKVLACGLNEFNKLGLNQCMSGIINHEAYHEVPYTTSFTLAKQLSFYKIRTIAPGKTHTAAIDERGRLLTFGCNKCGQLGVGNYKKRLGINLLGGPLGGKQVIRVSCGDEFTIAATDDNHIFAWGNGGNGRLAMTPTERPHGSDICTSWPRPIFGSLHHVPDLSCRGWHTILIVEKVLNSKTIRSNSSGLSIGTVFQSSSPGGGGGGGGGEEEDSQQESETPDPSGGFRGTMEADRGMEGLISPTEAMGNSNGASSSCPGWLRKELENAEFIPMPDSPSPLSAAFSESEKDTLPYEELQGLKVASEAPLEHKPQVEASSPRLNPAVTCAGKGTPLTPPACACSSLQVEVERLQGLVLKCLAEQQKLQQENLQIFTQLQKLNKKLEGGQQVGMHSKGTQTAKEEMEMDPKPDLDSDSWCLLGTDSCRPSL

[4] = target: T3, Serine/threonine-protein kinase 3 (Homo sapiens) (UniProt Q13188); test: Inhibition of MST2 in human HeLa cells lysate at 10 uM pre incubated for 15 mins followed by ADP acyl phosphate probe addition and measured after 10 mins by LC-MS/MS analysis relative to control; assay type: subcellular; details: time 25.0 min
T3 sequence (whole entry): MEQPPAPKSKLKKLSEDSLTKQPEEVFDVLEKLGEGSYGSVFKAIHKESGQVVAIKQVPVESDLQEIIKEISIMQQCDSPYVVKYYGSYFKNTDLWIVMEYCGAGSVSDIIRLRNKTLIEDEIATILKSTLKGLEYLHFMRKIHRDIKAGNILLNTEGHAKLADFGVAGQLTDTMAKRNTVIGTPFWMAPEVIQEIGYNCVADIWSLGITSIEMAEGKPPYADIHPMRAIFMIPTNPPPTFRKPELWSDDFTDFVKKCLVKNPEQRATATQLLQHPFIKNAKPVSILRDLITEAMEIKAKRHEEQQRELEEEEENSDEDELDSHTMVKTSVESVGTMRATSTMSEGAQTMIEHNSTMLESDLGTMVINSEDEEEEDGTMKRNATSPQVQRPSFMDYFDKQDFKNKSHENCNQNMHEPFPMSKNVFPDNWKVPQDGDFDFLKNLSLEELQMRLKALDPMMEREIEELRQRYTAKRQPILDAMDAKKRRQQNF

[5] = target: Tyrosine-protein kinase Fyn (Homo sapiens, UniProt P06241); test: Inhibition of FYN in human HeLa cells lysate at 10 uM pre incubated for 15 mins followed by ADP acyl phosphate probe addition and measured after 10 mins by LC-MS/MS analysis relative to control; assay type: subcellular; details: time 25.0 min
[6] = target: Serine/threonine-protein kinase DCLK1 (Homo sapiens) (UniProt O15075); test: Inhibition of DCAMKL1 (unknown origin) assessed as remaining activity at 10 uM by ATP-competition binding assay relative to control
[7] = target: Mitogen-activated protein kinase 7 (Mus musculus) (UniProt Q9WVS8); test: Inhibition of BMK1 in mouse MEF cells transfected with PML2D S403D/T409D mutant assessed as increase in p21 protein expression at 5 uM incubated for 16 hrs by Western blot analysis; assay type: cell-based
In short: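 Pml−/− MEFs infected with Ad-EV, Ad-PML or Ad-PML2D. Three days later treated ±5 μM inhibitor for 16 h. p21 western blot quantified by densitometry and normalized to GAPDH, relative to untreated Ad-EV-infected Pml−/− cells set as 1. n = 3, ±SEM.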

[8] = target: Cyclin-dependent kinase 9 (Homo sapiens, UniProt P50750); test: Inhibition of CDK9 in human HeLa cells lysate pre incubated for 15 mins followed by ADP acyl phosphate probe addition and measured after 10 mins by LC-MS/MS analysis; assay type: subcellular
In short: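 KiNativ profiling in HeLa lysate (5 mg/mL total protein). Lysate incubated 15 min with inhibitor at 50, 10, 2, 0.8 or 0 μM. ATP or ADP acylphosphate probe then added (5 μM final) and reacted 10 min. Reaction stopped with urea and analysed by targeted MS, using up to four fragment ions per kinase peptide-probe conjugate. % inhibition taken against untreated lysate. Run in duplicate.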

Sequence of Tyrosine-protein kinase Fyn (P06241 2-537 limits assumed): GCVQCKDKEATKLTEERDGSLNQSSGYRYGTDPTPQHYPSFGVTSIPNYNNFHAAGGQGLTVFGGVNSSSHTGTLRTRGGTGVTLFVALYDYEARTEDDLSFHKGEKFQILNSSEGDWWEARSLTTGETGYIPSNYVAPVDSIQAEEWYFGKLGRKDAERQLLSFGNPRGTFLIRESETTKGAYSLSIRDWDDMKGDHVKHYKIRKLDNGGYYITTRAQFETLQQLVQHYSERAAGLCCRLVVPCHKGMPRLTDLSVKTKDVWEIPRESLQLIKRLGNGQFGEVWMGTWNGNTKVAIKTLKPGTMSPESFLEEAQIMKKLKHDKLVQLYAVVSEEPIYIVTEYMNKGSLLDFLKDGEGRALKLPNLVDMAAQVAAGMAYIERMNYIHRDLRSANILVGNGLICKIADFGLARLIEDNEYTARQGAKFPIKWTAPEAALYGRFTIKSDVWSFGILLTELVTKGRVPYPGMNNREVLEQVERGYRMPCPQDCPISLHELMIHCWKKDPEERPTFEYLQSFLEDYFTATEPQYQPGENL
Sequence of Rho-associated protein kinase (O75116 whole entry, looked up): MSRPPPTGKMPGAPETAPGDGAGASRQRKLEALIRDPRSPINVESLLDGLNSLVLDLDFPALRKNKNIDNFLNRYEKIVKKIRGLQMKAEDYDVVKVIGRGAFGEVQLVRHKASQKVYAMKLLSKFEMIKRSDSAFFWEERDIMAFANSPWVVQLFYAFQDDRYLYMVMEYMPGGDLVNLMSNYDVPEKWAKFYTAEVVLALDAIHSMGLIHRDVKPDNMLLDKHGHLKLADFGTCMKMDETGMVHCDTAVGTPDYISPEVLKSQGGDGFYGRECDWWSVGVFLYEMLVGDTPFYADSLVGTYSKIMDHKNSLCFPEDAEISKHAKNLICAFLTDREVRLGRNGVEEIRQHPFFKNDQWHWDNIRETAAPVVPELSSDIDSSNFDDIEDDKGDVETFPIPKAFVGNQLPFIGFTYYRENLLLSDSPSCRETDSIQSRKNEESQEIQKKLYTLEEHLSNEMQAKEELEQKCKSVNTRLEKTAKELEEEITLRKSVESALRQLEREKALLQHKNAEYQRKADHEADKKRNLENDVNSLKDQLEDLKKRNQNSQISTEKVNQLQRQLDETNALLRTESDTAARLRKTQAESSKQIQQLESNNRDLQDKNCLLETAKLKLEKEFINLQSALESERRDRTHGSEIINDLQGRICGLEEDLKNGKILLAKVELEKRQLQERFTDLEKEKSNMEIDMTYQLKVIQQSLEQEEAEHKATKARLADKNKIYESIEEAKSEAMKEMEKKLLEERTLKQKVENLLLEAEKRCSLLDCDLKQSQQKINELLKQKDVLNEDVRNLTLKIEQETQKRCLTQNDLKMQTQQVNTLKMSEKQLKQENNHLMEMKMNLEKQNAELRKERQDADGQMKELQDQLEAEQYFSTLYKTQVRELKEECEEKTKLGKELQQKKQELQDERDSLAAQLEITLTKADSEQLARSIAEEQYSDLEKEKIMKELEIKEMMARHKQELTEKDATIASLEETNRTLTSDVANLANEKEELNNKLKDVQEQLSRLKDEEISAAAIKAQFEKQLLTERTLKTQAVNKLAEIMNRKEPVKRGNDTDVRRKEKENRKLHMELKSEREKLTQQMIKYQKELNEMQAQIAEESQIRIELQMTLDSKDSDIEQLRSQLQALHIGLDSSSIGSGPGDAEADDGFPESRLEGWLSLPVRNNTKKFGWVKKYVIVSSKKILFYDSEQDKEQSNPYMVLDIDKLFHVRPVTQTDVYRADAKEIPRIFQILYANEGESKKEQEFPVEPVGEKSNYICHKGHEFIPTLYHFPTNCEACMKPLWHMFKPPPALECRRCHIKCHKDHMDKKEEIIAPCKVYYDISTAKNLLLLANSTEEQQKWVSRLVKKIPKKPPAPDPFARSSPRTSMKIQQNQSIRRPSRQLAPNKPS
Sequence of Rho-associated protein kinase (Q13464 whole entry, looked up): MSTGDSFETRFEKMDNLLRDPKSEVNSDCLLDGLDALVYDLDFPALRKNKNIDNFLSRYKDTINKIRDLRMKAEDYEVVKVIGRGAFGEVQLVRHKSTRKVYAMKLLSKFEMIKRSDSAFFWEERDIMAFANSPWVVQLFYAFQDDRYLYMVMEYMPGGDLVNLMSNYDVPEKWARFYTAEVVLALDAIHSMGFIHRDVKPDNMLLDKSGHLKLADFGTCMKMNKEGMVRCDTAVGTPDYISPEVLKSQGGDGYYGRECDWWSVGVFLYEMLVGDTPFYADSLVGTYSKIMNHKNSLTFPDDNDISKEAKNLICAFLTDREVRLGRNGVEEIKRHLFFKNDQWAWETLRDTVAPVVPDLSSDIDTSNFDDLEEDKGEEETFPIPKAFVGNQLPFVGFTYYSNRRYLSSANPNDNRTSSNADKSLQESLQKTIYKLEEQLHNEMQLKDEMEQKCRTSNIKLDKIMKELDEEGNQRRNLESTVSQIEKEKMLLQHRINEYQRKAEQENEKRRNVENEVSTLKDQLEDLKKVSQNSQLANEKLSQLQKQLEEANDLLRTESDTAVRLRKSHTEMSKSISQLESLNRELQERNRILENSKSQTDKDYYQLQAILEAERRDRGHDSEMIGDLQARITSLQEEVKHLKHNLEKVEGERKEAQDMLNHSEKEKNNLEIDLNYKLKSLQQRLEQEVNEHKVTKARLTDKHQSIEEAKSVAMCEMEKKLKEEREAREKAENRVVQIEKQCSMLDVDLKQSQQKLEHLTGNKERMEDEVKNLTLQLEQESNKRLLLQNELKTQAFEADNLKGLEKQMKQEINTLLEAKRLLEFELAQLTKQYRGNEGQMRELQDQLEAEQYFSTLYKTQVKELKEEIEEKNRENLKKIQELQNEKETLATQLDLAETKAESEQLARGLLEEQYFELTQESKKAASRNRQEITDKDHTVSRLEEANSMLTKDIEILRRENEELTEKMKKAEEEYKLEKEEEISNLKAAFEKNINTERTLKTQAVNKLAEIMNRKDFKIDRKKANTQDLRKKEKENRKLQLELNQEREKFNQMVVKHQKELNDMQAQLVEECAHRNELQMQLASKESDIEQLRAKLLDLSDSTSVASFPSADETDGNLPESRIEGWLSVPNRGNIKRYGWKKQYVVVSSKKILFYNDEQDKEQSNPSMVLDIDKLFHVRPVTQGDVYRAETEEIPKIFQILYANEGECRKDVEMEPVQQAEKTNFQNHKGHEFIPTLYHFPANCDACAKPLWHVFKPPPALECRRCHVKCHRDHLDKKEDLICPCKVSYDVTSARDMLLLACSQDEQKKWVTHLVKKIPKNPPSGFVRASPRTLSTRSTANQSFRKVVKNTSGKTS
Sequence of Serine/threonine-protein kinase DCLK1 (Homo sapiens) (O15075 whole entry): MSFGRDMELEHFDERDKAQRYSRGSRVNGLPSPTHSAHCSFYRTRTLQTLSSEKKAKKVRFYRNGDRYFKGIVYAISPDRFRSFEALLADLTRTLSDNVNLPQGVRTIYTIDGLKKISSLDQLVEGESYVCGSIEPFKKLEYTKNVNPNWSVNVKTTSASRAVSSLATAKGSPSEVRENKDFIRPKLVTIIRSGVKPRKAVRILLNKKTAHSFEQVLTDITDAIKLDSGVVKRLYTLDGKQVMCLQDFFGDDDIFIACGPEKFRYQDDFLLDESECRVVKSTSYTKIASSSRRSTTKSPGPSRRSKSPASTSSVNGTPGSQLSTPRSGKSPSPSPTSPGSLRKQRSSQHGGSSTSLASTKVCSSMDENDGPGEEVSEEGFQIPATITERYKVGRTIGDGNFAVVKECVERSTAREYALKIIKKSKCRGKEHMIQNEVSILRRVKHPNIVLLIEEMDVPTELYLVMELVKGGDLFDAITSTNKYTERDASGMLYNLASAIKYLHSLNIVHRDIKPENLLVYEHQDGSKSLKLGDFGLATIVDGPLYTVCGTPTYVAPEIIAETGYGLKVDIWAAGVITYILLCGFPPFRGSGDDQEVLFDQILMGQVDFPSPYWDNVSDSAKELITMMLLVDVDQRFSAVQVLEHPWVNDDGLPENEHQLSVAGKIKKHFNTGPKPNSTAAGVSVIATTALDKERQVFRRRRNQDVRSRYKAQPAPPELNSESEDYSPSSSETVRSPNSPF
Sequence of Mitogen-activated protein kinase 7 (Mus musculus) (Q9WVS8 whole entry): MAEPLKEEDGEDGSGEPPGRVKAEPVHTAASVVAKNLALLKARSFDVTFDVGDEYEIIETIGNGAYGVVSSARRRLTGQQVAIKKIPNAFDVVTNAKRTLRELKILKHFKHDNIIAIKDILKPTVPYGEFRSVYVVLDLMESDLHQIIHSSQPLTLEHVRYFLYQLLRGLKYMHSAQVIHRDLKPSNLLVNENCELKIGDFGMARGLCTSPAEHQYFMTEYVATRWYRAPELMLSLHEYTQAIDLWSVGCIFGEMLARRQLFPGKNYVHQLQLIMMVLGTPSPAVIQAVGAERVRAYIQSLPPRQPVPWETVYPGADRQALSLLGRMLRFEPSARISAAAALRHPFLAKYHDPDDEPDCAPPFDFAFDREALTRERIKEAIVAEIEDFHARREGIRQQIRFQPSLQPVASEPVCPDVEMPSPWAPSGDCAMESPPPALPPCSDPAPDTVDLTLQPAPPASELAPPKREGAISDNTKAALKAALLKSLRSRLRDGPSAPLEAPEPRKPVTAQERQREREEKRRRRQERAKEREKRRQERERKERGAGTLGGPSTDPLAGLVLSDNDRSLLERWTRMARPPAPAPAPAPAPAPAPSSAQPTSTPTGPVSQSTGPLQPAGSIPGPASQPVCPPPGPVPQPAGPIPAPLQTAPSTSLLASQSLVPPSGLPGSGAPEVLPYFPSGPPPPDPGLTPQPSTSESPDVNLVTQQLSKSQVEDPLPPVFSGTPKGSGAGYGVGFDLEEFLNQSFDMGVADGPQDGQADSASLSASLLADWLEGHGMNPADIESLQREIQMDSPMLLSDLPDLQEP

CCOc1cc(N2CCC(O)CC2)ccc1Nc1ncc2c(n1)N(C)c1ccccc1C(=O)N2C
inhibition [1]: 0.1%
inhibition [2]: 4.2%
inhibition [3]: -1.6%
inhibition [4]: 23.5%
inhibition [5]: 11.9%
Activity [6]: 0.9%
inhibition [7]: inactive
IC50 [8]: > 50 µM
